ChEMBL document CHEMBL5653630, “Activation of the p53-MDM4 regulatory axis defines the anti-tumour response to PRMT5 inhibition through its role in regulating cellular splicing” (Sci Rep, 2018)
Blank lines part the entries; values can stand above or below the molecule they belong to. Activity calls are given as the source filed them. No cut-off for these calls is given here.

Key:
[1] = Toxicity in mouse assessed as body weight loss at 25 mg/kg, po pretreated for 21 days followed by treatment holiday for 10 days and further compound treatment for 2 weeks starting from day 32 followed by 1 week treatment holiday; type: organism-based; details: in vivo, 504 h, time 21 day
MINO = assay: Induction of cell cycle arrest in human MINO cells assessed as increase in 2n cell population measured upto 5000 nM measured for 3 days by propidium iodide staining based flow cytometric analysis; type: functional; details: time 3.0 day
JVM-2 = assay: Induction of apoptosis in human JVM-2 cells assessed as early apoptotic cells incubated for 6 days by annexin-V/FITC propidium iodide staining based flow cytometry analysis; type: functional, cell-based; details: dose <= 5000.0 nM, time 6.0 day
Rec1 = assay: Induction of cell cycle arrest in human REC1 cells assessed as increase in 2n cell population measured upto 5000 nM measured for 3 days by propidium iodide staining based flow cytometric analysis; type: functional; details: time 3.0 day
NCI-H596 = assay: Antiproliferative activity against human NCI-H596 cells assessed as cell growth inhibition incubated for 10 days; type: functional; details: NCI-H596, 240 h, time 10 day
PC-3 = assay: Antiproliferative activity against human PC-3 cells assessed as cell growth inhibition incubated for 10 days; type: functional; details: PC-3, 240 h, time 10 day
Hs 695T = assay: Antiproliferative activity against human Hs 695T cells assessed as cell growth inhibition incubated for 10 days; type: functional; details: 240 h, time 10 day
Outline: (§1)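 Eurofins panel, 384-well. Cells kept in RPMI-1640 with 10% FBS, 2 mM L-alanyl-L-glutamine and 1 mM Na pyruvate, or in a special medium, at 37°C under 5% CO2. Compound added 24 h after seeding as 10 concentrations in 3.16-fold steps, 0.1% DMSO final. Medium replaced and compound re-dosed at 168 h. After 240 h, cells fixed and nuclei stained for imaging. gIC50 = growth midway between untreated cells and time-zero count.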

[2] = biological target: Protein arginine N-methyltransferase 5 (Homo sapiens) (UniProt O14744); assay: Inhibition of PRMT5 in p53 knockout human Z138 cells effect on p53 expression at 500 nM incubated for 3 to 11 days by Western blot analysis; type: cell-based; details: time 3-11 day
Sequence of Protein arginine N-methyltransferase 5 (Homo sapiens) (O14744 whole entry): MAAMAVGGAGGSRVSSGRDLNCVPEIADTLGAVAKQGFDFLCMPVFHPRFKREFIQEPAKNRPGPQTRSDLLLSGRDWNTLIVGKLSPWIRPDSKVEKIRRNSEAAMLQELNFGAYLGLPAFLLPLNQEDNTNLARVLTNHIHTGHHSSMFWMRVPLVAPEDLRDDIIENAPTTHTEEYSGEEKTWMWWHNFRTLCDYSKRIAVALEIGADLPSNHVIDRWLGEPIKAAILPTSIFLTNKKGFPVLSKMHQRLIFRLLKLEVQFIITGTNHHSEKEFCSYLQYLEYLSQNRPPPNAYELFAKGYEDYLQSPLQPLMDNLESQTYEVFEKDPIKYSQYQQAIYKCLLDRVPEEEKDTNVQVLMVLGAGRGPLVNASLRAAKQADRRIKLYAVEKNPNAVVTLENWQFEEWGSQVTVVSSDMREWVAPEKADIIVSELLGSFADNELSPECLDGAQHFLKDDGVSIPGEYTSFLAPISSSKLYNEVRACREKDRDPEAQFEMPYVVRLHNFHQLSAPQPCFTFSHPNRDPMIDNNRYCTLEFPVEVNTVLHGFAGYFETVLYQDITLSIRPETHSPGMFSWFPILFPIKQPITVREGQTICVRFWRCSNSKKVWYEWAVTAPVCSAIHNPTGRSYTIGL

ARH-77 = assay: Antiproliferative activity against human ARH-77 cells assessed as cell growth inhibition incubated for 10 days; type: functional; details: ARH-77, 240 h, time 10 day
Outline: (§2)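 Cells kept in RPMI-1640 with 10% FBS, 2 mM L-alanyl-L-glutamine and 1 mM Na pyruvate (or a special medium) at 37°C, 5% CO2. Compound added 24 h after seeding, 10 concentrations in 3.16-fold dilution, 0.1% DMSO final. Medium replaced and cells re-dosed at 168 h; 240 h incubation. Nuclei fixed, dye-stained and imaged. gIC50 = growth midway between untreated and time-zero cell counts, from a 4-parameter fit.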

SR = assay: Antiproliferative activity against human SR cells assessed as cell growth inhibition incubated for 10 days; type: functional; details: 240 h, time 10 day
SNB-19 = assay: Antiproliferative activity against human SNB-19 cells assessed as cell growth inhibition incubated for 10 days; type: functional; details: SNB-19, 240 h, time 10 day
Hs746T = assay: Antiproliferative activity against human Hs746T cells assessed as cell growth inhibition incubated for 10 days; type: functional; details: 240 h, time 10 day; outline: as §1
Z-138 = assay: Induction of cell cycle arrest in p53 knockout human Z138 cells assessed as accumulation of cells at G1 phase at 50 to 500 nM incubated for 4 days; type: functional, cell-based; details: dose 50-500 nM, time 4.0 day
SH-4 = assay: Antiproliferative activity against human SH-4 cells assessed as cell growth inhibition incubated for 10 days; type: functional; details: SH-4, 240 h, time 10 day
DMS-53 = assay: Antiproliferative activity against human DMS-53 cells assessed as cell growth inhibition incubated for 10 days; type: functional; details: DMS-53, 240 h, time 10 day
Outline: (§3)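 Outsourced panel run in 384-well plates. Cells were grown in RPMI-1640/10% FBS or a special medium at 37°C, 5% CO2. Compound was added 24 h after seeding as a 10-point, 3.16-fold series in 0.1% DMSO. Medium was refreshed and cells re-dosed at 168 h, with a time-zero plate kept. At 240 h cells were fixed, nuclei stained and imaged. gIC50 is growth midway between untreated and time zero, from a 4-parameter fit.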

[3] = biological target: Protein arginine N-methyltransferase 5 (Homo sapiens) (UniProt O14744); assay: Inhibition of PRMT5 in human Z138 cells assessed as effect on KHSRP level by measuring fold change by LC-MS/MS analysis relative to control; type: cell-based
CAPAN-1 = assay: Antiproliferative activity against human CAPAN-1 cells assessed as cell growth inhibition incubated for 10 days; type: functional; details: CAPAN-1, 240 h, time 10 day; outline: as §2
K562 = assay: Antiproliferative activity against human K562 cells assessed as cell growth inhibition incubated for 10 days; type: functional; details: K562, 240 h, time 10 day
Outline: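 Eurofins-panel 10-day assay in 384-well plates. Cells grown in RPMI-1640 with 10% FBS, 2 mM L-alanyl-L-glutamine and 1mM Na pyruvate, or a special medium, at 37°C in 5% CO₂. Compound added 24 h after seeding, 10-point 3.16-fold series in 0.1% DMSO. Medium replaced and compound re-dosed at 168 h. Nuclei fixed and stained after 240 h, then imaged to give a relative cell count. gIC50 is the concentration giving growth midway between untreated and time-zero counts, from a 4-parameter fit.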

CHL-1 = assay: Antiproliferative activity against human CHL-1 cells assessed as cell growth inhibition incubated for 10 days; type: functional; details: CHL-1, 240 h, time 10 day; outline: as §2
RPMI-6666 = assay: Antiproliferative activity against human RPMI-6666 cells assessed as cell growth inhibition incubated for 10 days; type: functional; details: RPMI-6666, 240 h, time 10 day
SW872 = assay: Antiproliferative activity against human SW872 cells assessed as cell growth inhibition incubated for 10 days; type: functional; details: SW872, 240 h, time 10 day
CGTH-W-1 = assay: Antiproliferative activity against human CGTH-W-1 cells assessed as cell growth inhibition incubated for 10 days; type: functional; details: CGTH-W-1, 240 h, time 10 day; outline: as §2
HT = assay: Antiproliferative activity against human HT cells assessed as cell growth inhibition incubated for 10 days; type: functional; details: 240 h, time 10 day; outline: as §3
SNU1 = assay: Antiproliferative activity against human SNU1 cells assessed as cell growth inhibition incubated for 10 days; type: functional; details: SNU1, 240 h, time 10 day
PANC-1 = assay: Antiproliferative activity against human PANC-1 cells assessed as cell growth inhibition incubated for 10 days; type: functional; details: PANC-1, 240 h, time 10 day
BeWo = assay: Antiproliferative activity against human BeWo cells assessed as cell growth inhibition incubated for 10 days; type: functional; details: 240 h, time 10 day; outline: as §2
BE(2)-C = assay: Antiproliferative activity against human BE2C cells assessed as cell growth inhibition incubated for 10 days; type: functional; details: 240 h, time 10 day; outline: as §2
H4 = assay: Antiproliferative activity against human H4 cells assessed as cell growth inhibition incubated for 10 days; type: functional; details: H4, 240 h, time 10 day; outline: as §3
U-937 = assay: Antiproliferative activity against human U-937 cells assessed as cell growth inhibition incubated for 6 days by celltiter-glo assay; type: functional; details: U-937, 144 h, time 6 day
Outline: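 Cells seeded in 384-well plates at an optimized density and held 24 h. CellTiter-Glo luminescence read at Day 0 and Day 6. Four-parameter fit. gIC50 = midpoint of the growth window between DMSO and T0. Curves required ≥1.5 population doublings.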

SMILES: CC(=O)N1CCC(Nc2cc(C(=O)NC[C@H](O)CN3CCc4ccccc4C3)ncn2)CC1 [PEMRAMETOSTAT]
Activity [1]: Non-Toxic | Activity (MINO): inactive | Activity (JVM-2): Dose-Dependent Effect | Activity (Rec1): inactive

GI50 (NCI-H596): 188 nM | GI50 (PC-3): 873 nM | inhibition [2]: inactive | fold change (FC) [3]: -7.8 | GI50 (K562): 146 nM | GI50 (SW872): 54 nM | GI50 (SNU1): 1040 nM | GI50 (PANC-1): 165 nM | GI50 (U-937): 49 nM
SMILES: O=C(NC[C@H](O)CN1CCc2ccccc2C1)c1ccnc(NC2CCC2)c1
GI50 (Hs 695T): 602 nM | GI50 (ARH-77): 44.4 nM | GI50 (SR): 275 nM | GI50 (SNB-19): 223 nM | GI50 (Hs746T): 171 nM | Activity (Z-138): Active | GI50 (SH-4): 75.2 nM | GI50 (DMS-53): 106 nM | GI50 (CAPAN-1): 370 nM | GI50 (CHL-1): 247 nM | GI50 (RPMI-6666): 748 nM | GI50 (CGTH-W-1): 82.2 nM | GI50 (HT): 206 nM | GI50 (BeWo): 1090 nM | GI50 (BE(2)-C): 803 nM | GI50 (H4): 151 nM
